Read-outs that look alike come from different tables or passages of the source.
Assays:
[1] = test system: HepaRG cells; test: MTT cytotoxicity on HepaRG cells in HK-2/HepaRG co-culture; type: cell-based; details: co-culture; for IC50: MTT; for effect on viability of HepaRG cells (in words): per Table 3
In short: (§1)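 HK-2 (RPMI-1640) and HepaRG (William's E plus Tox supplement), passages 10–15, seeded together in IdMOC plates and allowed 4 h at 37 °C, 5% CO2. Test compound at several concentrations, DMSO ≤0.5% final, for 24 h and 48 h; MTT read-out. Triptolide positive control: 10 μmol/L for HK-2, 25 μmol/L for HepaRG. IC50 by nonlinear regression; mean ± SD. 48 h IC50 under 100 μM scored toxic.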

[2] = test system: HK-2 cells; test: MTT cytotoxicity on HK-2 cells in HK-2/HepaRG co-culture; type: cell-based; details: co-culture; for IC50: MTT
In short: as §1

[3] = MTT cytotoxicity on HepaRG cells in HK-2/HepaRG co-culture; type: cell-based; details: human; for IC50 at 24 h / IC50 at 48 h: HepaRG cells in co-culture with HK-2 cells (IdMOC plates)
In short: as §1

[4] = MTT cytotoxicity on HK-2 cells in HK-2/HepaRG co-culture; type: cell-based; details: human; for IC50 at 24 h / IC50 at 48 h: HK-2 cells in co-culture with HepaRG cells (IdMOC plates)
In short: as §1

[5] = In short: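 Liver call by software prediction over five injury markers (AlkPhos, GGT, LDH, SGOT, SGPT), positive when three are positive. Kidney call by a self-built QSAR classifier (accuracy 76.7%) giving positive/negative. In vitro, 48 h MTT IC50 under 100 μM in HK-2/HepaRG co-culture counted as toxic. Compounds flagged when either approach was positive.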
[6] = test system: HK-2 cells; test: MTT cytotoxicity on HK-2 cells in single culture; type: cell-based; details: Homo sapiens, HK-2, 24 h, read-out: IC50 HK-2 Single culture
In short: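 HK-2 cells (passages 10–15) in RPMI-1640 with 10% FBS at 37 °C, 5% CO2, cultured alone and exposed 24 h to a range of test compound concentrations, DMSO ≤0.5% final; vehicle control 0.5% DMSO. Viability by MTT; IC50 from nonlinear regression.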

[7] = reported in the literature ref Wang et al., 2009; cited from earlier work
[8] = read-out: Hepatic cytotoxicity IC50 HepaRG 24 h, 24 h
[9] = read-out: Hepatic cytotoxicity IC50 HepaRG 48 h, 48 h
[10] = read-out: Renal cytotoxicity IC50 HK-2 24 h, 24 h
[11] = read-out: Renal cytotoxicity IC50 HK-2 48 h, 48 h

Row | Compound | IC50 [1, 8] [µM] | IC50 [1, 9] [µM] | IC50 [2, 10] [µM] | IC50 [2, 11] [µM] | IC50 at 24 h [3] [µM] | IC50 at 48 h [3] [µM] | IC50 at 24 h [4] [µM] | IC50 at 48 h [4] [µM] | further results
1 | 2-O-β-D-Glucoside-9-dehydroxyeurotinone [No. 22] | > 500 | > 500 | > 500 | > 500 | – | – | – | – | –
2 | 9-Dehydroxyeurotinone (EDG) [No. 21] | 448 | 331 | 380 | 111 | – | – | – | – | –
3 | COc1cc2c(c(OC)c1OC)C(=O)c1c(cc(C)c(O)c1OC)C2=O [No. 1, Chryso-obtusin] | – | – | – | – | 71.9 | 388 | 53 | 33.6 | –
4 | COc1cc2c(c(O)c1OC)C(=O)c1c(cc(C)c(O)c1OC)C2=O [No. 2, Obtusin] | 298 | 81.2 | 50.5 | 57.8 | – | – | – | – | both hepatotoxicity and nephrotoxicity (in words) [5]: both hepatotoxicity and nephrotoxicity
5 | COc1c(O)c(C)cc2c1C(=O)c1c(O)cccc1C2=O [No. 3, Obtusifoline] | – | – | – | – | 117 | 35 | 310 | 389 | –
6 | COc1ccc2c(c1OC)C(=O)c1c(cc(C)c(O)c1OC)C2=O [No. 4, 1,7,8-methoxyl-2-hydroxyl-3-methyl-anthraquinone] | 420 | 192 | 332 | 37.5 | – | – | – | – | –
7 | COc1c(O)cc2c(c1O)C(=O)c1c(cc(C)c(O)c1OC)C2=O [No. 5, Aurantio-obtusin] | – | – | – | – | 333 | 75.5 | > 500 | 117 | effect on viability of HepaRG cells (in words) [1]: decreased the viability of HepaRG cells
8 | COc1c(O)c(C)cc2c1C(=O)c1c(cc(O)c(O)c1O)C2=O [No. 6, 1,2,3,7-tetrahydroxy-8-methoxy-6-methyl-anthraquinone] | – | – | – | – | > 500 | 209 | > 500 | 283 | –
9 | COc1c(O)c(C)cc2c1C(=O)c1c(ccc(O)c1O)C2=O [No. 7, 1,2,7-trihydroxy-8-methoxy-6-methyl-9,10-anthraquinone] | – | – | – | – | > 500 | 44.2 | > 500 | > 500 | –
10 | Cc1cc(O)c2c(c1)C(=O)c1cc(O)cc(O)c1C2=O [No. 8, Emodin] | – | – | – | – | 125 | 31.9 | 89 | 122 | IC50 [6]: 140 µM; effect on viability of HepaRG cells (in words) [1]: decreased the viability of HepaRG cells; both hepatotoxicity and nephrotoxicity (in words) [5]: both hepatotoxicity and nephrotoxicity
11 | Cc1cc(O)c2c(c1)C(=O)c1cccc(O)c1C2=O [No. 9, Chrysophanol] | – | – | – | – | > 500 | 170 | > 500 | 93.9 | –
12 | O=C1c2cccc(O)c2C(=O)c2c(O)cc(CO)cc21 [No. 10, Aloe-emodin] | – | – | – | – | > 500 | 96.2 | > 500 | 134 | effect on viability of HepaRG cells (in words) [1]: decreased the viability of HepaRG cells; nephrotoxicity in vivo (in words) [7]: nephrotoxic
13 | O=C(O)c1cc(O)c2c(c1)C(=O)c1cccc(O)c1C2=O [No. 11, Rhein] | – | – | – | – | 307 | 36.1 | 229 | 44.1 | effect on viability of HepaRG cells (in words) [1]: decreased the viability of HepaRG cells; effect on viability of HK-2 cells (in words) ([2]; per Table 3): reduced the viability of HK-2 cells; both hepatotoxicity and nephrotoxicity (in words) [5]: both hepatotoxicity and nephrotoxicity
14 | COc1cc(O)c2c(c1)C(=O)c1cc(C)cc(O)c1C2=O [No. 12, Physcion] | – | – | – | – | > 500 | 73.6 | > 500 | 196 | –
15 | Cc1cc2c(c(O)c1O)C(=O)c1c(O)cc(O)cc1C2=O [No. 13, Alaternin (quinone)] | > 500 | > 500 | > 500 | > 500 | – | – | – | – | –
16 | O=C(O)c1cc(O)c2c(c1)C(=O)c1cccc(O[C@@H]3O[C@H](CO)[C@@H](O)[C@H](O)[C@H]3O)c1C2=O [No. 15, Rhein-8-O-β-D-glucoside] | > 500 | 208 | > 500 | 108 | – | – | – | – | –
17 | COc1c(O[C@@H]2O[C@H](CO)[C@@H](O)[C@H](O)[C@H]2O)c(C)cc2c1C(=O)c1c(O)cccc1C2=O [No. 16, Obtusifoline-2-O-β-D-glucoside] | 108 | 98.5 | 270 | 251 | – | – | – | – | –
18 | O=C1c2ccccc2C(=O)c2ccccc21 [No. 17, 9,10-Anthracenedione] | – | – | – | – | 93.4 | 84.4 | > 500 | 138 | –
19 | COc1cc2c(c(O)c1OC)C(=O)c1c(cc(C)c(O[C@@H]3O[C@H](CO)[C@@H](O)[C@H](O)[C@H]3O)c1OC)C2=O [No. 18, Gluco-obtusin] | 178 | 125 | 255 | > 500 | – | – | – | – | –
20 | COc1c(O[C@@H]2O[C@H](CO)[C@@H](O)[C@H](O)[C@H]2O)cc2c(c1O)C(=O)c1c(cc(C)c(O)c1OC)C2=O [No. 20, Glucoaurantio-obtusin] | 154 | – | > 500 | – | – | – | – | – | –
21 | CC(=O)OC[C@H]1O[C@@H](Oc2cc(O)cc3cc4oc(C)cc(=O)c4c(O)c23)[C@H](O)[C@@H](O)[C@@H]1O [No. 24, Nor-rubrofusarin-6-O-β-D-(6’-O-acetyl)glucopyranoside] | > 500 | 226 | > 500 | > 500 | – | – | – | – | –
22 | CC(=O)c1c(C)cc2cc(O)cc(O[C@@H]3O[C@H](CO)[C@@H](O)[C@H](O)[C@H]3O)c2c1O [No. 25, 6-Hydroxymusizin-8-O-β-D-glucopyranoside] | > 500 | 317 | > 500 | > 500 | – | – | – | – | –
23 | CC(C)[C@]12O[C@H]1[C@@H]1O[C@]13[C@]1(O[C@H]1C[C@H]1C4=C(CC[C@@]13C)C(=O)OC4)[C@@H]2O [Triptolide, reference compound] | – | – | – | – | – | – | – | – | viability at 25 μmol/L ([3]; HepaRG cells co-cultured with HK-2 cells in IdMOC plates): 50.5 ± 5.68%; viability at 10 μmol/L ([4]; HK-2 cells co-cultured with HepaRG cells in IdMOC plates): 43.6 ± 2.26%

From publication PMC8320615 (Current Research in Toxicology, 2021)
